GSTO1 counter – GSTO1 inhibition, counter-screen for RBBP9 inhibitors. P78417. AID 1974. inhibition, % at 5.96 µM. 1.1% of 300,000 active. recombinant GSTO1, activity-based probe fluorescence polarization;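 active = inhibition above the campaign mean inhibition plus 3 SD, cut at about 35% in these data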;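 also: 0% = GSTO1-1 with DMSO and 100% = wells lacking GSTO1-1 enzyme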
Target sequence (P78417 whole entry, looked up): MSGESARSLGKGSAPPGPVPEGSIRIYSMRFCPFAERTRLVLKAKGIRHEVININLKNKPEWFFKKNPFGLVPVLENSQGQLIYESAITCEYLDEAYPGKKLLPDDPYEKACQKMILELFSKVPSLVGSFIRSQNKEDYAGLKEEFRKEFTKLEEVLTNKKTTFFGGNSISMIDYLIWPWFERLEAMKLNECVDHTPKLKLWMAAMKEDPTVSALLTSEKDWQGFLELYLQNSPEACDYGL
Fh CTSL1 inh – cathepsin L1 inhibition, PFM18AAP counter-screen; AID 1906; 0.49% of 300,000 active; inhibition, % at 5.96 µM; recombinant F. hepatica cathepsin L1, Z-Leu-Arg-MCA fluorescence;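 active = inhibition above the mean of all tested compounds plus 3 SD, set per screening campaign, cut at about 17% in these data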;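 also: 0% = plate median of test compound wells and 100% = 1 µM Z-Phe-Ala-diazomethylketone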
PAD4 FP inh – blocks human protein arginine deiminase 4; Q9UM07; recombinant PAD4, RCA probe fluorescence polarization; inhibition, % at 6.36 µM; 0.41% of 330,000 active; AID 485272;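 active = percent inhibition above a cutoff equal to the mean of all tested compounds plus 3 SD, cut at about 15% in these data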;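 also: 0% = PAD4 with RCA probe and DMSO and 100% = probe without PAD4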
TDP2 inh – TDP2 (human) inhibition, absorbance primary screen. inhibition, % at 12.8 µM. recombinant TDP2, T5PNP hydrolysis, p-nitrophenol absorbance 415 nm. 0.34% of 370,000 active. O95551;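 active = inhibition above the mean of all tested compounds plus 3 SD, set per campaign, cut at about 25% in these data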;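 also: 0% = DMSO with enzyme and 100% = buffer with substrate but no TDP2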
Target sequence (O95551 whole entry, looked up): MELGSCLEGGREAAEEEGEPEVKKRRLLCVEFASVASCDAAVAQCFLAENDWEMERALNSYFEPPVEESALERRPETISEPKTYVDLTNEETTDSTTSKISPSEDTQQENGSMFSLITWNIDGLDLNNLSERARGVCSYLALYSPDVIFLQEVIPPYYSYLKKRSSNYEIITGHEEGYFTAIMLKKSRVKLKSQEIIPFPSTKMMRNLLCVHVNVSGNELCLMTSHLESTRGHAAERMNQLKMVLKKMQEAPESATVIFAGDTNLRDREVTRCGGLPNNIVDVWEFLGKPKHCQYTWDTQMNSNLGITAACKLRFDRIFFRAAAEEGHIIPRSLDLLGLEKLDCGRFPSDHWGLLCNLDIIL
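System: recombinant human TDP2 / Amount: 120 nM TDP2 per well / Also added: 5 mM T5PNP chromogenic substrate / Doses: 12.8 µM single point, 1% DMSO / Incubation: 2 h at 37 °C / Detection: p-Nitrophenol epi absorbance / Evaluation: % inhibition relative to enzyme-containing and enzyme-free wells / Repeats: singlicate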
PAD4 confirm – confirmation of human PAD4 inhibitors; inhibition, % at 6.36 µM; recombinant PAD4, RCA probe fluorescence polarization; AID 488796; shares compounds with PAD4 FP inh; 28% of 1,200 active;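 active = mean inhibition across replicates above the hit cutoff set by the earlier primary screen, cut at about 15% in these data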;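 also: inhibitors block active-site labeling by the probe so polarization falls; 0% = PAD4 with probe and DMSO and 100% = probe without PAD4 enzyme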
* marks the source's active call; other numbers are inactive results. Only some compounds are listed: those with a hit (about 1.4% of all), similar ones and a draw of the others.

Results for COc1cccc(C(=O)OCC(=O)c2c(N)n(C)c(=O)n(C)c2=O)c1 ?
PAD4 FP inh: 22.0*; TDP2 inh: 16.0; PAD4 confirm: 5.3

What do the screens show for `CCn1c(CSc2ncn[nH]2)nc2cc(C(=O)O)ccc21`?
GSTO1 counter: 5.7; Fh CTSL1 inh: -1.6; PAD4 FP inh: 22.4*; TDP2 inh: -8.3; PAD4 confirm: 15.0*

What do the screens show for `Cc1ccc2c(c1)sc(C)[n+]2CCCS(=O)(=O)[O-]`?
GSTO1 counter: -9.9; Fh CTSL1 inh: -8.2; PAD4 FP inh: 18.1*; TDP2 inh: -14.2; PAD4 confirm: 11.1

What do the screens show for `Cc1ccc(-c2nn(-c3ccccc3)cc2/C=C2\SC(=S)N(CC(=O)O)C2=O)cc1`?
GSTO1 counter: -4.3; Fh CTSL1 inh: 0.7; PAD4 FP inh: 14.8*; TDP2 inh: -4.4; PAD4 confirm: 3.5

How did O=C1CCCC(O)=C1N=Nc1ccc(C(=O)O)cc1 do in these assays?
GSTO1 counter: 28.7; Fh CTSL1 inh: 3.0; PAD4 FP inh: 4.5; TDP2 inh: -13.4

Results for CCCCOc1ccccc1NC(=O)CC1Nc2ccccc2NC1=O (stereo unspecified) ?
GSTO1 counter: -10.9; Fh CTSL1 inh: 0.3; PAD4 FP inh: 23.5*; TDP2 inh: -12.6; PAD4 confirm: -3.6

Results for COC(=O)[C@H](C)N(Cc1cn(Cc2ccccc2)nn1)S(=O)(=O)c1ccccc1Br ?
TDP2 inh: -15.4

How did C=CCN1C(=O)[C@@H](CC(=O)NCc2ccccc2)[C@]2(C(=O)OCC)CCCCC/C=C/12 do in these assays?
TDP2 inh: 4.3

How did NC(=O)c1ccc(NC(=O)CSC(=O)c2ccccc2)cc1 do in these assays?
PAD4 FP inh: 16.8*; TDP2 inh: -1.4; PAD4 confirm: 7.9

What do the screens show for `Cc1cccc(-c2cccc3c4c([nH]c23)[C@@H]2C[C@H](N(C)C(=O)Nc3ccccc3C)[C@H]([C@H](C)O)C(=O)N2CC4)c1`?
TDP2 inh: 1.8

What do the screens show for `Cc1ccnc(Sc2ccc([N+](=O)[O-])cc2[N+](=O)[O-])n1`?
GSTO1 counter: 27.5; Fh CTSL1 inh: -1.2; PAD4 FP inh: 22.3*; TDP2 inh: -0.5; PAD4 confirm: 23.6*

Results for Cc1ccccc1C(=O)NNC(=O)CSc1nc2ccccc2c(=O)[nH]1 ?
GSTO1 counter: 14.3; Fh CTSL1 inh: 18.2*; PAD4 FP inh: 23.3*; TDP2 inh: 1.6; PAD4 confirm: -4.1

What do the screens show for `Cc1cc(Cl)ccc1OCC(=O)OCC(=O)c1c(N)n(C)c(=O)n(C)c1=O`?
PAD4 FP inh: 27.4*; TDP2 inh: 0.2; PAD4 confirm: 6.3

Results for CC(=O)NC(c1cccs1)c1cc([N+](=O)[O-])c2cccnc2c1O (stereo unspecified) ?
GSTO1 counter: 28.3; Fh CTSL1 inh: 5.0; PAD4 FP inh: 25.5*; TDP2 inh: -11.5; PAD4 confirm: 4.0

What do the screens show for `Cc1ccccc1-n1nnnc1Sc1nnnn1-c1ccccc1`?
GSTO1 counter: 0.6; Fh CTSL1 inh: 1.0; PAD4 FP inh: 19.1*; TDP2 inh: -0.7; PAD4 confirm: 5.4

Results for COC(=O)C1CN(CCO)CCS(=O)(=O)N1Cc1cn(Cc2cccc(Cl)c2)nn1 (stereo unspecified) ?
TDP2 inh: -2.3

How did O=C(CN1CCN(c2ccccn2)CC1)Nc1nc2ccccc2s1 do in these assays?
GSTO1 counter: 8.0; Fh CTSL1 inh: -3.6; PAD4 FP inh: 18.2*; TDP2 inh: 4.2; PAD4 confirm: 5.9

What do the screens show for `CCOc1cccc(C(c2c(C)n(C)n(-c3ccccc3)c2=O)c2c(C)n(C)n(-c3ccccc3)c2=O)c1OC`?
GSTO1 counter: -5.9; Fh CTSL1 inh: -0.3; PAD4 FP inh: -4.7; TDP2 inh: 3.3

Results for C[C@H](O)C#Cc1cnc2c(c1)C(=O)N([C@H](C)CO)C[C@@H](C)[C@@H](CN(C)Cc1ccc(-c3ccccc3)cc1)O2 ?
TDP2 inh: -1.1

Results for COc1ccc(OC)c(S(=O)(=O)N2CCC(C(=O)N3CCN(C4CCCCC4)CC3)CC2)c1 ?
TDP2 inh: 1.0

What do the screens show for `CCOC(=O)CC(/C(C)=N\O)c1ccccc1` (stereo unspecified)?
GSTO1 counter: 2.7; Fh CTSL1 inh: 0.0; PAD4 FP inh: 20.6*; TDP2 inh: -11.3; PAD4 confirm: -5.5

Results for COC(=O)C1C(O)=C(C=Nc2ccccc2)C(=O)CC1(C)C (stereo unspecified) ?
GSTO1 counter: 1.2; Fh CTSL1 inh: -3.8; PAD4 FP inh: -2.1; TDP2 inh: 2.2

What do the screens show for `O=C(O)CN1C(=O)/C(=C\c2ccccc2OCc2ccc(Cl)cc2)SC1=S`?
GSTO1 counter: 4.0; Fh CTSL1 inh: -3.0; PAD4 FP inh: 22.4*; TDP2 inh: -7.3; PAD4 confirm: 1.8

Results for Cc1cccc(-c2cccc3c4c([nH]c23)[C@@H]2C[C@H](N(C)C(=O)NC3CCCCC3)[C@H]([C@H](C)O)C(=O)N2CC4)c1 ?
TDP2 inh: -2.3

How did Cn1c(N)c(C(=O)COC(=O)COc2ccc(Br)cc2)c(=O)n(C)c1=O do in these assays?
PAD4 FP inh: 171.4*; TDP2 inh: -2.6; PAD4 confirm: 7.8

Results for Cc1ccccc1-n1sc2cc(F)ccc2c1=O ?
GSTO1 counter: 9.5; Fh CTSL1 inh: -1.3; PAD4 FP inh: 21.5*; TDP2 inh: 12.8; PAD4 confirm: 28.0*

How did CC1CC(C)CN(CC(O)COCCOc2ccc(Br)cc2)C1 (stereo unspecified) do in these assays?
GSTO1 counter: 2.1; Fh CTSL1 inh: -3.3; PAD4 FP inh: 0.1; TDP2 inh: -11.6

How did CC(=O)c1cc(-c2cc(C(F)(F)F)cc(C(F)(F)F)c2)c(=O)n2c1CCC2 do in these assays?
TDP2 inh: 2.0

What do the screens show for `COP(=O)(O)C(COCCC(CC(C)C)NC(=O)OCc1ccccc1[N+](=O)[O-])NC(=O)OCc1ccccc1` (stereo unspecified)?
TDP2 inh: 4.4

What do the screens show for `COC(=O)[C@]12C[C@H](CC(=O)NCCC(C)C)C(=O)N(CCC3=CCCCC3)C1=C[C@H](C(C)(C)C)O[C@@H]2C`?
TDP2 inh: -13.4

How did Cc1cccc(NC(=S)NN2CCOCC2)c1C do in these assays?
GSTO1 counter: 5.2; Fh CTSL1 inh: -2.4; PAD4 FP inh: 2.1; TDP2 inh: -10.6

How did COc1ccc(-c2noc3c2-c2nc(-c4ccc(Br)cc4)sc2CC3)cc1 do in these assays?
GSTO1 counter: 5.4; Fh CTSL1 inh: 0.0; PAD4 FP inh: 102.4*; TDP2 inh: -0.7; PAD4 confirm: 1.9

What do the screens show for `CCCCCN1CCCCC(NC(=O)c2ccc(C)cc2)C1=O` (stereo unspecified)?
TDP2 inh: 3.3

What do the screens show for `C[C@@H]1CN([C@@H](C)CO)C(=O)CCCn2cc(nn2)CO[C@H]1CN(C)C(=O)Nc1ccc(N2CCN(C)CC2)cc1`?
TDP2 inh: -7.7

Assay outcomes: PubChem BioAssay, The Scripps Research Institute Molecular Screening Center
